Reference: ChEMBL document CHEMBL1125283, “Improvement in potency of an oxytocin antagonist after systematic substitutions with L-tryptophan” (J Med Chem, 1991)
Numbered stars: 1 amine (or outer) side, 2 acyl side, 3 side chain; on linkers, the order of the positions; unused ones are H or OH. Bridge positions count the residues as written; N and C are the ends. Square brackets hold non-standard residues; d marks the D form. Peptide text beside a SMILES is read from it. X1 = O=C(CC1(S[*:2])CCCCC1)[*:1]

What was measured:
[1] = species: Rattus norvegicus; assay: Compound was evaluated for the competitive antagonism to Arginine vasopressin (AVP) in rat antidiuretic assay; format: functional, organism-based; settings: Urine, read-out: pA2 (converted)
How it was run: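 Water-loaded rats under ethanol anesthesia; antidiuretic response to AVP standard. In vivo pA2 estimated by dividing the effective dose (molar level of antagonist halving the agonist response) by an estimated distribution volume of 67 mL/kg.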

[2] = species: Rattus norvegicus; assay: Competitive antagonist activity on oxytocin contractile action in isolated rat uterus; format: functional; settings: read-out: pA2 (converted)
How it was run: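 Uteri isolated from rats in natural estrus, bathed in Van Dyke-Hastings solution with 0.5 mM Mg2+. Isometric contractions to OT doses recorded by force-displacement transducer; response quantified as integrated area under peaks. Synthetic OT (450 units/mg) standard. pA2 by Schild method from at least four separate assays; mixed agonist/antagonist potencies approximated.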

Structure (SMILES) | Kb [1] | Kb [2]
CC[C@H](C)[C@@H]1NC(=O)[C@@H](Cc2c[nH]c3ccccc23)NC(=O)CC2(CCCCC2)SSC[C@@H](C(=O)N2CCC[C@H]2C(=O)N[C@@H](Cc2c[nH]c3ccccc23)C(=O)NCC(N)=O)NC(=O)[C@H](CC(N)=O)NC(=O)[C@H](CCC(N)=O)NC1=O | > 1 µM | 0.00603 µM
CC[C@H](C)[C@@H]1NC(=O)[C@H](Cc2c[nH]c3ccccc23)NC(=O)CC2(CCCCC2)SSC[C@@H](C(=O)N2CCC[C@H]2C(=O)N[C@@H](CCCN=C(N)N)C(=O)NCC(N)=O)NC(=O)[C@H](CC(N)=O)NC(=O)[C@H](CCC(N)=O)NC1=O (WIQNCPRG-NH2; linker N-5 via X1) | – | 0.316 µM
CC[C@H](C)[C@@H]1NC(=O)[C@@H](Cc2c[nH]c3ccccc23)NC(=O)CC2(CCCCC2)SSC[C@@H](C(=O)N2c3ccccc3C[C@H]2C(=O)N[C@@H](CCCN=C(N)N)C(=O)NCC(N)=O)NC(=O)[C@H](CC(N)=O)NC(=O)[C@H](CCC(N)=O)NC1=O | – | 0.012 µM
CC[C@H](C)[C@@H]1NC(=O)[C@@H](Cc2c[nH]c3ccccc23)NC(=O)CC2(CCCCC2)SSC[C@@H](C(=O)N[C@@H](Cc2c[nH]c3ccccc23)C(=O)N[C@@H](CCCN=C(N)N)C(=O)NCC(N)=O)NC(=O)[C@H](CC(N)=O)NC(=O)[C@H](CCC(N)=O)NC1=O | > 1.58 µM | 0.00871 µM
CC[C@H](C)[C@H](NC(=O)[C@@H](Cc1c[nH]c2ccccc12)NC(=O)CC12CC3CC(CC(C3)C1)C2)C(=O)N[C@@H](CCC(N)=O)C(=O)N[C@@H](CC(N)=O)C(=O)N[C@@H](Cc1c[nH]c2ccccc12)C(=O)N1CCC[C@H]1C(=O)N[C@@H](CCCN=C(N)N)C(=O)NCC(N)=O | – | 0.302 µM
CC[C@H](C)[C@@H]1NC(=O)[C@@H](Cc2c[nH]c3ccccc23)NC(=O)CC2(CCCCC2)SSC[C@@H](C(=O)N2CCC[C@H]2C(=O)N[C@@H](CCCN=C(N)N)C(=O)N[C@@H](Cc2cn(C=O)c3ccccc23)C(N)=O)NC(=O)[C@H](CC(N)=O)NC(=O)[C@H](CCC(N)=O)NC1=O | – | 0.0214 µM
CC[C@H](C)[C@H](NC(=O)[C@@H](Cc1c[nH]c2ccccc12)NC(=O)[C@H](Cc1c[nH]c2ccccc12)NC(C)=O)C(=O)N[C@@H](CCC(N)=O)C(=O)N[C@@H](CC(N)=O)C(=O)N[C@H](C(=O)N1CCC[C@H]1C(=O)N[C@@H](CCCN=C(N)N)C(=O)NCC(N)=O)C(C)C | – | 3.72 µM
CC[C@H](C)[C@H](NC(=O)[C@@H](Cc1c[nH]c2ccccc12)NC(=O)CC12CC3CC(CC(C3)C1)C2)C(=O)N[C@@H](CCC(N)=O)C(=O)N[C@@H](CC(N)=O)C(=O)N[C@H](C(=O)N1CCC[C@H]1C(=O)N[C@@H](CCCN=C(N)N)C(=O)NCC(N)=O)C(C)C | – | 4.27 µM
CC[C@H](C)[C@@H]1NC(=O)[C@@H](Cc2c[nH]c3ccccc23)NC(=O)CC2(CCCCC2)SSC[C@@H](C(=O)N2CCC[C@H]2C(=O)N[C@@H](CCCN=C(N)N)C(=O)NCC(N)=O)NC(=O)[C@H](CC(N)=O)NC(=O)[C@H](CCC(N)=O)NC1=O ([dW]IQNCPRG-NH2; linker N-5 via X1) | > 1.26 µM | –
CC[C@H](C)[C@@H]1NC(=O)[C@@H](Cc2c[nH]c3ccccc23)NC(=O)CC2(CCCCC2)SSC[C@@H](C(=O)N2CCC[C@H]2C(=O)N[C@@H](CCCN=C(N)N)C(=O)N[C@@H](Cc2c[nH]c3ccccc23)C(N)=O)NC(=O)[C@H](CC(N)=O)NC(=O)[C@H](CCC(N)=O)NC1=O | > 1 µM | 0.00933 µM
